# Screening results from PubChem BioAssay.
# KCNK3 inh: human KCNK3 channel inhibitors, primary screen, CHO cells, FluxOR thallium flux, B-score. FluxOR fluorescence; hits give low values. 0.84% of 340,000 active. Potassium channel subfamily K member 3 (Homo sapiens), O14649. B-score at 10 µM;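 active = B-score under library mean minus 4 SD, starting fluorescence ratio at most library mean plus 5 SD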;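 note: more negative B-score means stronger inhibition of thallium flux through KCNK3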
# KCNQ1 block: inhibitors of human KCNQ1 channel, primary screen, cell-based, thallium flux, high-throughput. Potassium voltage-gated channel subfamily KQT member 1 (Homo sapiens), P51787. CHO-K1 KCNQ1, FluxOR thallium flux fluorescence; hits give high values. B-score at 10 µM. 1.3% of 310,000 active. AID 2642, 2010;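 active = compounds whose thallium flux B-score, printed positive for inhibition, exceeds three library SD while starting fluorescence stays within three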;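 note: channel opened by potassium depolarization with thallium stimulus after 20 min compound exposure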
# hERG protect: hERG rescue from dofetilide block, primary screen, cell-based, CHO-hERG, FluxOR thallium flux, dofetilide IC70. dofetilide IC70 present. Voltage-gated inwardly rectifying potassium channel KCNH2 (Homo sapiens), Q12809. 0.51% of 310,000 active. activation (rescue from dofetilide block), less the hit threshold, % at 10 µM;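 active = activation above the mean of controls blocked by dofetilide plus 5 SD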;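 note: thallium influx through hERG after potassium depolarization seen as dye fluorescence rise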
# KCNK9 inh: KCNK9 potassium channel inhibitors, primary screen, HEK293 cells, thallium flux. B-score at 10 µM. 1.2% of 310,000 active. Potassium channel subfamily K member 9 (Homo sapiens), Q9NPC2. FluxOR thallium flux fluorescence; hits give low values;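 active = ratio B-score over 3 SD below the library mean, with starting fluorescence within 5 SD of its mean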;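 note: negative B-score means less thallium flux so channel inhibition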
# Target sequence (Q9NPC2 whole entry, looked up): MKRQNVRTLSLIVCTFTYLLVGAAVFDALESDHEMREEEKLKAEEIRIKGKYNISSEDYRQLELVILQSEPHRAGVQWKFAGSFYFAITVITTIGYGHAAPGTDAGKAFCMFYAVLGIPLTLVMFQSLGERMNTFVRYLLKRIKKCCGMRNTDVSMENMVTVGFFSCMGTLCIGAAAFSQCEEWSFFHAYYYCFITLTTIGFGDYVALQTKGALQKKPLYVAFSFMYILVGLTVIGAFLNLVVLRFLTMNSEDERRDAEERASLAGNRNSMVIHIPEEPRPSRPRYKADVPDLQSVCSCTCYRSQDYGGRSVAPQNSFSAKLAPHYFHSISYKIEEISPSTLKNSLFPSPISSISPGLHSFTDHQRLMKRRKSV
# Kir21 block: inhibitors of mouse Kir2.1 inward-rectifier potassium channel; Inward rectifier potassium channel 2 (Mus musculus), P35561; HEK293-Kir2.1, FluxOR thallium flux fluorescence; hits give low values; B-score at 10 µM; 0.85% of 310,000 active;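 active = fluorescence ratio B-score at or below minus 3 SD of library scores, with starting-brightness B-score within 2 SD, cut at about -4.2 in these data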;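 note: channel flux triggered by added potassium and thallium sulfate stimulus; B-score of peak minus minimum fluorescence over baseline after thallium stimulus; more negative B-score means stronger Kir2.1 block with less thallium influx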
# KCNQ1 act: potentiators or activators of KCNQ1 channel, primary screen, cell-based, thallium flux, high-throughput. Potassium voltage-gated channel subfamily KQT member 1 (Homo sapiens), P51787. CHO-K1 KCNQ1, thallium flux FluxOR fluorescence; hits give high values. B-score at 10 µM. 0.35% of 310,000 active. AID 2648, 2010;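 active = fluorescence ratio B-score, a plate-corrected score, at least three library SD, with initial intensity B-score within 5 SD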
#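 System: Stable KCNQ1 CHO-K1 line | Incubation: 90 min dye loading and 20 min compound exposure, both at room temperature | Measure: Ratio B score | Medium: Assay buffer for compound exposure, DMSO matched across wells | Compound dosing: Single-concentration screen | Probe or stimulus: K+/Tl+ depolarizing stimulus | Measured by: Kinetic FluxOR fluorescence, 10 s baseline plus 110 s post-stimulus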
# KCNK9 block conf: KCNK9 potassium channel inhibitors, confirmation, HEK293 cells, thallium flux, duplicate; shares compounds with KCNK9 inh; FluxOR thallium flux fluorescence; inhibition, % at 10 µM; 43% of 4,900 active; AID 492992, 2010;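 active = thallium signal inhibited by more than 5 SD of the compound-free buffer control wells, on both duplicate plates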
# Kir21 sel: mouse Kir2.1 channel inhibition, confirmation, selectivity assay for KCNK9 modulator project, cell-based, HEK293, thallium flux; shares compounds with KCNK9 inh; 4% of 4,900 active; inhibition, % at 10 µM; Kir2.1 cells, FluxOR thallium flux fluorescence;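 active = thallium signal drop more than 5 SD beyond the mean of the no-compound control wells, seen in both duplicate plates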;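 note: signal is fluorescence rise after thallium addition divided by baseline fluorescence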
# KCNK9 uninduced: thallium flux in non-induced HEK293 cells, confirmation, counter-screen for KCNK9 inhibitor project, cell-based, second counter screen, non-induced KCNK9-HEK293; shares compounds with KCNK9 inh; FluxOR thallium flux; inhibition, % at 10 µM; 40% of 4,900 active;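 active = thallium signal drop beyond 5 SD of the untreated control mean, on both duplicate plates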
# Numbers stand for hits; 0 = inactive; - = no result given; ! = not active in a repeat. Rows were chosen to be rich in hits. Some 3.7% of all compounds tested hit in one or more screens of this group.
SMILES,KCNK3 inh,KCNQ1 block,hERG protect,KCNK9 inh,Kir21 block,KCNQ1 act,KCNK9 block conf,Kir21 sel,KCNK9 uninduced
CCn1c(CCNC(=O)c2ccc(C)cc2)nnc1SCc1ccc(Cl)c(Cl)c1,0,0,0,0,0,0,-,-,-
COc1cc(/C=C2\SC(=S)N(CCC(=O)Nc3cccc(O)c3)C2=O)cc(OC)c1OC,0,0,0,0,0,0,-,-,-
COc1ccccc1N1CCN(Cc2c[nH]c3ccccc23)CC1,0,0,0,0,0,0,-,-,-
Cc1ccc(NC(=S)NCc2ccc3c(c2)OCO3)cc1,0,0,0,0,0,0,-,-,-
Oc1[nH]c2ccccc2c1N=NC(=S)N1CCOCC1,0,0,0,-13,0,0,54%,0,45%
CCCCn1c(SCC(=O)c2c(N)n(C3CC3)c(=O)[nH]c2=O)nc2cc(S(N)(=O)=O)ccc21,0,-,-,-,-,-,-,-,-
COc1ccc(/C=N/NC(=O)c2nc(-c3ccccc3)cc(-c3ccccc3)n2)cc1OC,0,0,0,-9.7,0,0,31%,0,0
CCOC(=O)C1CCCN(C2=NC(=O)/C(=C/c3ccc(N(C)C)cc3)S2)C1 (stereo unspecified),0,8,0,-8.42,0,0,55.5%,0,86.0%
COc1ccc(C2(O)CCN(CC(=O)Nc3nc(-c4ccccc4)cs3)CC2)cc1,0,0,0,0,0,0,-,-,-
COc1cc(C(=O)N2c3ccccc3CCC2C)cc(OC)c1OC (stereo unspecified),0,0,0,0,0,0,-,-,-
CCCCN(CCCC)S(=O)(=O)c1ccc(SCC(=O)OCC)c([N+](=O)[O-])c1,0,0,0,0,0,0,-,-,-
CCCC(C(=O)NC(C)(C)C)N(CC1CCCO1)C(=O)CNS(=O)(=O)c1ccc(F)cc1 (stereo unspecified),0,0,0,0,0,0,-,-,-
O=C1CCc2cc(S(=O)(=O)Nc3cccc(F)c3)cc3c2N1CC3,0,0,0,0,0,0,-,-,-
CC(=O)N1CCN(C(=O)COC(=O)COc2ccc(C#N)cc2)CC1,0,0,0,0,0,0,-,-,-
O=C(NS(=O)(=O)Oc1ccccc1F)OC[C@@H]1CCCN2CCCCC12 (stereo partly specified),0,0,0,0,0,0,-,-,-
O=c1cc(N2CCCCC2)c(-c2ccccc2)nn1Cc1ccc(F)cc1,0,0,0,-11.8,0,0,60.5%,0,36.5%
CCCCC(=O)Nc1cccc(-c2cn3ccsc3n2)c1,0,0,0,0,0,0,-,-,-
CN1CCN(c2nc(-c3cccs3)nc3ccccc23)CC1,0,0,0,0,0,0,-,-,-
O/N=C/c1cc(Br)ccc1OCc1cccc(F)c1,0,0,0,-8.9,0,0,46%,0,34%
CC1CCN(C(=S)Nc2ccc(SC(F)F)cc2)CC1,0,0,0,0,0,0,-,-,-
CCSc1nc2c(sc3ccccc32)c(=O)n1C(C)C,0,0,6.1,-11.1,0,13,46.5%,0,0
CCCCN(CC)C(=O)CSc1nc2n[nH]c(C)c2c(=N)n1-c1cccc(C)c1,0,0,0,-9.2,0,0,34%,0,0
Cc1ccc(/C=C2\SC(=S)N(C(Cc3ccccc3)C(=O)O)C2=O)cc1 (stereo unspecified),0,0,0,0,0,0,0,0,0
Cc1ccc(N2CC(C(=O)Nc3c4c(nn3C(C)(C)C)CS(=O)(=O)C4)CC2=O)cc1 (stereo unspecified),0,0,0,0,0,0,-,-,-
COc1cc(SC#N)ccc1N=Cc1c(C)[nH]n(-c2ccc(C)c(C)c2)c1=O,0,0,0,0,0,0,0,0,0
SMILES,KCNK3 inh,KCNQ1 block,hERG protect,KCNK9 inh,Kir21 block,KCNQ1 act,KCNK9 block conf,Kir21 sel,KCNK9 uninduced
O=C(O)/C=C\C(=O)Nc1ccc(N2CCN(c3ccc(Cl)c(Cl)c3)CC2)cc1,0,0,0,0,0,0,0,0,0
CCOC(=O)C1=C(C)N=C2SCCC(=O)N2C1c1ccc(C(=O)OC)cc1 (stereo unspecified),0,0,0,0,0,0,-,-,-
Cc1ccc(CC(=O)NC(C)CCc2ccccc2)cc1 (stereo unspecified),0,0,0,0,0,0,-,-,-
CCO[C@@H]1OC(C(=O)N2CCOCC2)=C[C@H](c2ccc(C(F)(F)F)cc2)[C@H]1CCCO,0,0,0,0,0,0,-,-,-
Cc1ccc(/C=N/NC(=O)c2ccccc2OCc2cccc(Br)c2)o1,0,0,0,-10,0,0,30%,0,0
Cc1[nH]c2ccccc2c1CCN(Cc1cccs1)C(=S)Nc1ccccc1,0,0,0,-8.2,0,0,34%,0,31%
N=c1n(CCO)c2ccccc2n1Cc1ccc(Cl)cc1,0,0,0,0,0,0,-,-,-
CS(=O)(=O)N(CC(=O)N1CCCC1)c1cc(C(F)(F)F)ccc1Cl,0,0,0,0,0,0,-,-,-
O=C(O)c1ccc(/C=C/c2ccc3cccc(O)c3n2)cc1,0,0,0,0,0,0,-,-,-
CON(c1nc(Cl)nc(N(C)C)n1)S(=O)(=O)c1ccc(C)cc1,0,0,0,0,0,0,-,-,-
CN(C)CC/C=C1/c2ccccc2Sc2ccc(Cl)cc21,0,0,0,0,-4.28,0,0,0,0
CN[C@H]1CC[C@@H](c2ccc(Cl)c(Cl)c2)c2ccccc21,0,0,-,-8.6!,-6.2,0,34%,0,-
Cc1ccc(-c2ccc(SCC(=O)N3CCCc4ccccc43)nn2)cc1,-,0,0,0,0,0,0,0,0
COC(=O)c1cc(NC(=O)Nc2cc(OC)ccc2OC)cc(C(=O)OC)c1,0,0,0,-10.6,0,0,31.0%,0,0
COc1ccc2c(c1)CCC/C2=N/OC(=O)c1ccccc1OC,0,0,0,-12,0,0,62%,0,0
O=C(COC(=O)c1cc(Cl)ccc1Cl)Nc1ccc2[nH]c(=O)[nH]c2c1,0,0,0,0,0,0,-,-,-
COc1cc(OC)c(CN2CCCCCCC2)cc1Br,0,0,0,0,0,0,-,-,-
CCc1ccc(OCCCCN(C)Cc2ccccc2)cc1,0,0,0,0,-6.1,0,0,0,0
